Measured values from ChEMBL document CHEMBL4359883, “4(1H)-quinolone derivatives overcome acquired resistance to anti-microtubule agents by targeting the colchicine site of β-tubulin” (Eur J Med Chem, 2019).
Calls of active or inactive are those of the source. No cut-off for these calls is given here.

Assays:
NCI-H1975 = experiment: Antiproliferative activity against human NCI-H1975 cells assessed as reduction in cell viability after 72 hrs by MTS assay; assay type: functional, cell-based; conditions: NCI-H1975, 72 h
Method in brief: (§1)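 Cells plated at 2000/well, cultured overnight, then exposed to a range of compound concentrations for 72 h. MTS reagent added for 1–4 h at 37 °C and absorbance read at 490 nm. Cultured in RPMI 1640 or DMEM with 10% heat-inactivated FBS under 5% CO2. Data are the mean of three determinations.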

[1] = Toxicity in Balb/c mouse xenografted with human KBtax cells assessed as serum BUN level at 15 mg/kg, ip administered 3 times per week and measured after 21 days (reference value: 17.8 +/-1.1 mg/dl); assay type: organism-based; conditions: in vivo, 504 h
[2] = Antitumour activity against human KBtax cells xenografted in Balb/c mouse assessed as reduction in tumour size at 15 mg/kg, ip administered 3 times per week and measured after 21 days (reference value: 1109 +/- 128.3 mm3); assay type: functional
[3] = Antiproliferative activity against human CCRF-CEM/VBL cells assessed as reduction in cell viability after 72 hrs by MTS assay; assay type: functional, cell-based; method in brief: as §1
[4] = Antiproliferative activity against human KBtax cells assessed as reduction in cell viability after 72 hrs by MTS assay; assay type: functional, cell-based; method in brief: as §1
[5] = Antiproliferative activity against human KB/VCR cells assessed as reduction in cell viability after 72 hrs by MTS assay; assay type: functional, cell-based; method in brief: as §1
[6] = molecular target: T1, Tubulin alpha (Homo sapiens) (UniProt P0DPH7+P68366+Q71U36+P68363+Q9BQE3+Q6PEY2+A6NHL2+Q9NY65); experiment: Induction of microtubule depolymerization in human CL1-0 cells assessed as increase in alpha tubulin soluble form by immunoblot analysis; assay type: cell-based
Method in brief: (§2)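 Lysate spun at 16,000 rpm for 15 min at room temperature. Soluble (monomer) and particulate (polymer) fractions immunoblotted for α-tubulin.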

[7] = Toxicity in Balb/c mouse xenografted with human KBtax cells assessed as serum AST level at 15 mg/kg, ip administered 3 times per week and measured after 21 days (reference value: 94.2 +/- 12.5 IU/L); assay type: organism-based; conditions: in vivo, 504 h
[8] = molecular target: T1, Tubulin alpha (Homo sapiens); experiment: Induction of microtubule depolymerization in human NCI-H1975 cells assessed as increase in alpha tubulin soluble form by immunoblot analysis; assay type: cell-based; method in brief: as §2
CCRF-CEM = experiment: Antiproliferative activity against human CCRF-CEM cells assessed as reduction in cell viability after 72 hrs by MTS assay; assay type: functional, cell-based; method in brief: as §1
[9] = Toxicity in Balb/c mouse xenografted with human KBtax cells assessed as serum creatinine level at 15 mg/kg, ip administered 3 times per week and measured after 21 days (reference value: 0.22 +/- 0.02 mg/dl); assay type: organism-based; conditions: in vivo, 504 h
Tubulin (Sus scrofa) = Tubulin (Sus scrofa) (UniProt P02554+P02550); experiment: Inhibition of porcine tubulin at 5 uM in presence of GTP measured every minute for 1 hr by microplate reader analysis; assay type: protein assay
Sequence of Tubulin (Sus scrofa) (P02550 whole entry, looked up): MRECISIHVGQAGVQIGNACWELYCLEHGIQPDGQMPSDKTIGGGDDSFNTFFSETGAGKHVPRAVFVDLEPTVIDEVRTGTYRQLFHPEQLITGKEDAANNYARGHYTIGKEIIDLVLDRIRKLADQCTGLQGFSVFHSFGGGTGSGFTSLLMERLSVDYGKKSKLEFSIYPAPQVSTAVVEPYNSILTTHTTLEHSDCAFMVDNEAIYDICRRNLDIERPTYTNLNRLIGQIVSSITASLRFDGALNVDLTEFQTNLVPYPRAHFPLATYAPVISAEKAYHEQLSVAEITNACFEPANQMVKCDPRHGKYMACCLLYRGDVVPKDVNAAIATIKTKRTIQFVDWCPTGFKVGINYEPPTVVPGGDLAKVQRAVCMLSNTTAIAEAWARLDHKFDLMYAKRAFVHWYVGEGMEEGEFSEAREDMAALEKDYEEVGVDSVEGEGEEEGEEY
Sequence of Tubulin (Sus scrofa) (P02554 whole entry, looked up): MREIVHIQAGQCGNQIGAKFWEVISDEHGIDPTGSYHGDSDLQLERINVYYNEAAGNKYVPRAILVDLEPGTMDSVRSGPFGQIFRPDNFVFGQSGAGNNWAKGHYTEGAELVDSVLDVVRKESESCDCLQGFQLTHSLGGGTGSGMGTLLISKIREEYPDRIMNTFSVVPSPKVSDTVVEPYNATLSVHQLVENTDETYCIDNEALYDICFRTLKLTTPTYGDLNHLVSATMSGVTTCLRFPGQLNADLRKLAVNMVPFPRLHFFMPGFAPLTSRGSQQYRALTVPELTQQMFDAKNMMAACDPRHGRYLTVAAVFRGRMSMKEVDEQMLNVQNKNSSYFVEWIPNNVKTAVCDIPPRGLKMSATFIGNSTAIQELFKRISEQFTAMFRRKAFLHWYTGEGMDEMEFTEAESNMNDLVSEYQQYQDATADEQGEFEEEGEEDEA

[10] = Cell cycle arrest in human NHFB cells assessed as effect on cell population at sub-G1 phase at 40 to 80 nM after 24 hrs by propidium iodide-staining based flow cytometry; assay type: ADME; conditions: 0.08 µM
Method in brief: (§3)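 Cells treated for 24 h, then trypsinized and fixed overnight in ice-cold 70% ethanol. Stained for 30 min with propidium iodide (10 µg/mL) plus RNase (20 µg/mL), and DNA content measured by flow cytometry. Mean ± SD.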

[11] = Toxicity in Balb/c mouse xenografted with human NCI-H1975 cells assessed as serum BUN level at 8 mg/kg, ip administered 3 times per week for 25 days (reference value: 18.5 +/- 1.6 mg/dl); assay type: organism-based; conditions: in vivo, 600 h
[12] = Toxicity in Balb/c mouse xenografted with human NCI-H1975 cells assessed as serum ALT level at 4 mg/kg, ip administered 3 times per week for 25 days (reference value: 36.6 +/- 5.9 IU/L); assay type: organism-based; conditions: in vivo, 600 h
Tubulin = experiment: Binding affinity to tubulin (unknown origin) assessed as dissociation constant by SPR analysis; assay type: protein-complex assay, Homo sapiens
Method in brief: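 Biotin-tubulin (50 µg/mL) captured on a streptavidin chip to about 3,000 RU, with remaining sites blocked by biocytin and a free flow cell as reference. Compound injected at different concentrations in HBS-EP+ (pH 7.4) at 25 °C. KD obtained from steady-state fitting.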

[13] = Toxicity in Balb/c mouse xenografted with human NCI-H1975 cells assessed as serum creatinine level at 8 mg/kg, ip administered 3 times per week for 25 days (reference value: 0.14 +/- 0.02 mg/dl); assay type: organism-based; conditions: in vivo, 600 h
[14] = Induction of apoptosis in human NHFB cells assessed as cytochrome c release at 40 to 80 nM after 24 hrs by immunoblotting analysis; assay type: cell-based; conditions: 0.08 µM
[15] = Induction of apoptosis in human NHFB cells assessed as cleaved caspase 3 expression at 40 nM after 24 to 72 hrs by immunoblotting analysis; assay type: cell-based; conditions: 0.04 µM
[16] = Toxicity in Balb/c mouse xenografted with human NCI-H1975 cells assessed as serum BUN level at 4 mg/kg, ip administered 3 times per week for 25 days (reference value: 18.5 +/- 1.6 mg/dl); assay type: organism-based; conditions: in vivo, 600 h
[17] = Toxicity in Balb/c mouse xenografted with human NCI-H1975 cells assessed as serum AST level at 4 mg/kg, ip administered 3 times per week for 25 days (reference value: 122 +/- 14.5 IU/L); assay type: organism-based; conditions: in vivo, 600 h
[18] = Toxicity in Balb/c mouse xenografted with human NCI-H1975 cells assessed as serum AST level at 8 mg/kg, ip administered 3 times per week for 25 days (reference value: 122 +/- 14.5 IU/L); assay type: organism-based; conditions: in vivo, 600 h
[19] = Cell cycle arrest in human NHFB cells assessed as effect on cell population at G2/M phase at 40 to 80 nM after 24 hrs by propidium iodide-staining based flow cytometry; assay type: ADME; conditions: 0.08 µM; method in brief: as §3
[20] = Induction of apoptosis in human NHFB cells assessed as PARP cleavage at 40 nM after 24 to 72 hrs by immunoblotting analysis; assay type: cell-based; conditions: 0.04 µM
[21] = Toxicity in Balb/c mouse xenografted with human NCI-H1975 cells assessed as serum creatinine level at 4 mg/kg, ip administered 3 times per week for 25 days (reference value: 0.14 +/- 0.02 mg/dl); assay type: organism-based; conditions: in vivo, 600 h
[22] = Toxicity in Balb/c mouse xenografted with human NCI-H1975 cells assessed as effect on body mass at 4 to 8 mg/kg, ip administered 3 times per week for 25 days; assay type: organism-based; conditions: in vivo, 600 h
Method in brief: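 H1975 cells (2 × 10^6) injected subcutaneously into right flank of 6-week-old BALB/c nude mice; established tumors treated intraperitoneally with 4 or 8 mg/kg compound in DMSO, or DMSO, three times a week for 25 days (n = 6 per group). Body mass recorded before each injection.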

[23] = Toxicity in Balb/c mouse xenografted with human NCI-H1975 cells assessed as serum ALT level at 8 mg/kg, ip administered 3 times per week for 25 days (reference value: 36.6 +/- 5.9 IU/L); assay type: organism-based; conditions: in vivo, 600 h
Tubulin (Homo sapiens) [24] = molecular target: T2, Tubulin (Homo sapiens) (UniProt P68371+Q9H4B7+P0DPH7+P68366+Q13509+Q71U36+P04350+Q3ZCM7+P07437+P68363+Q9BQE3+Q6PEY2+Q13885+Q9BVA1+Q9BUF5); experiment: Binding affinity to tubulin (unknown origin) assessed as reduction in alpha-C fragment production at 100 uM after 30 mins by coomassie brilliant blue staining based trypsin proteolysis assay; assay type: protein-complex assay
Method in brief: (§4)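 Tubulin (1 mg/mL) preincubated with 100 µM compound for 30 min at 30 °C in 0.1 M MES, 1 mM MgCl2, 1 mM EGTA, pH 6.9. Trypsin added at 25 µg/mL (1:40 w/w) for 10 min on ice. Fragments resolved on 15% SDS-PAGE, stained with Coomassie and quantified by densitometry.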

Tubulin (Homo sapiens) [25] = molecular target: T2, Tubulin (Homo sapiens); experiment: Binding affinity to tubulin (unknown origin) assessed as reduction in Beta-colfragment production at 100 uM after 30 mins by coomassie brilliant blue staining based trypsin proteolysis assay; assay type: protein-complex assay; method in brief: as §4
Tubulin (Homo sapiens) [26] = molecular target: T2, Tubulin (Homo sapiens); experiment: Binding affinity to tubulin (unknown origin) assessed as reduction in alpha-N fragment production at 100 uM after 30 mins by coomassie brilliant blue staining based trypsin proteolysis assay; assay type: protein-complex assay; method in brief: as §4
[27] = Selectivity index, ratio of IC50 for human KB/VCR cells to IC50 for human KB cells; assay type: functional
[28] = Selectivity index, ratio of IC50 for human CCRF-CEM/VBL cells to IC50 for human CCRF-CEM cells; assay type: functional
[29] = Selectivity index, ratio of IC50 for human KBtax cells to IC50 for human KB cells; assay type: functional
KB = experiment: Antiproliferative activity against human KB cells assessed as reduction in cell viability after 72 hrs by MTS assay; assay type: functional, cell-based; method in brief: as §1
Tubulin (Homo sapiens) [30] = molecular target: T2, Tubulin (Homo sapiens); experiment: Binding affinity to tubulin (unknown origin) assessed as increase in Beta-col fragment production at 100 uM after 30 mins by coomassie brilliant blue staining based trypsin proteolysis assay; assay type: protein-complex assay; method in brief: as §4

Compound: COC(=O)c1ccc2[nH]c(-c3ccccc3)cc(=O)c2c1
- IC50 (NCI-H1975): 207 nM

Compound: CC(=O)O[C@H]1C(=O)[C@@]2(C)[C@H]([C@H](OC(=O)c3ccccc3)[C@]3(O)C[C@H](OC(=O)[C@H](O)[C@@H](NC(=O)c4ccccc4)c4ccccc4)C(C)=C1C3(C)C)[C@]1(OC(C)=O)CO[C@@H]1C[C@@H]2O [PACLITAXEL]
- Activity [1]: 19 mg/dL
- Activity [2]: 868.7 mm3
- IC50 [3]: 857 nM
- IC50 [4]: 101 nM
- IC50 [5]: 708 nM
- Activity [6]: inactive
- Activity [7]: 102.8 IU/L
- Activity [8]: inactive
- IC50 (CCRF-CEM): 4 nM
- Activity [9]: 0.16 mg/dL
- tubulin inhibition call (active/not active) (Tubulin (Sus scrofa)): inactive

Compound: CCOC(=O)c1ccc2[nH]c(-c3ccccc3)cc(=O)c2c1
- Activity [10]: Non-Toxic
- Activity [11]: 20.9 mg/dL
- Activity [12]: 40.8 IU/L
- Kd (Tubulin): 13800 nM
- Activity [13]: 0.17 mg/dL
- Activity [14]: Non-Toxic
- Activity [15]: Non-Toxic
- Activity [16]: 23.2 mg/dL
- Activity [17]: 138.7 IU/L
- Activity [18]: 170.8 IU/L
- Activity [19]: Non-Toxic
- Activity [20]: Non-Toxic
- Activity [21]: 0.26 mg/dL
- Activity [22]: Non-Toxic
- Activity [23]: 54.2 IU/L

Compound: CCOC(=O)c1ccc2[nH]c(-c3cccc(O)c3)cc(=O)c2c1
- IC50 (NCI-H1975): 1950 nM

Compound: CC(C)OC(=O)c1ccc2[nH]c(-c3ccccc3)cc(=O)c2c1
- IC50 (NCI-H1975): 48 nM

Compound: CCOC(=O)c1ccc2[nH]c(-c3ccc(Br)cc3)cc(=O)c2c1
- IC50 (NCI-H1975): 4500 nM

Compound: CCOC(=O)c1ccc2[nH]c(-c3ccc(F)cc3)cc(=O)c2c1
- IC50 (NCI-H1975): 2100 nM

Compound: CCOCc1ccc2[nH]c(-c3ccccc3)cc(=O)c2c1
- IC50 (NCI-H1975): 810 nM

Compound: CCOC(=O)c1ccc2[nH]c(-c3cccc(OC)c3)cc(=O)c2c1
- IC50 (NCI-H1975): 44 nM

Compound: O=C(O)c1ccc2[nH]c(-c3ccccc3)cc(=O)c2c1
- IC50 (NCI-H1975): > 5000 nM

Compound: CCOC(=O)c1ccc2[nH]c(-c3ccc(O)cc3)cc(=O)c2c1
- IC50 (NCI-H1975): 475 nM

Compound: CCOC(=O)c1ccc2[nH]c(-c3cccc(C(F)(F)F)c3)cc(=O)c2c1
- IC50 (NCI-H1975): 780 nM

Compound: CCNC(=O)c1ccc2[nH]c(-c3ccccc3)cc(=O)c2c1
- IC50 (NCI-H1975): 3700 nM

Compound: CC[C@]1(O)C[C@H]2CN(CCc3c([nH]c4ccccc34)[C@@](C(=O)OC)(c3cc4c(cc3OC)N(C=O)[C@H]3[C@@](O)(C(=O)OC)[C@H](OC(C)=O)[C@]5(CC)C=CCN6CC[C@]43[C@@H]65)C2)C1 [VINCRISTINE]
- Activity (Tubulin (Homo sapiens) [24]): Active
- Activity (Tubulin (Homo sapiens) [25]): Active
- Activity (Tubulin (Homo sapiens) [26]): Active
- IC50 [3]: 1320 nM
- IC50 [4]: 49 nM
- Ratio IC50 [27]: 163
- Ratio IC50 [28]: 440
- IC50 [5]: 817 nM
- Ratio IC50 [29]: 9.8
- IC50 (CCRF-CEM): 3 nM
- IC50 (KB): 5 nM
- tubulin inhibition call (active/not active) (Tubulin (Sus scrofa)): Active

Compound: COC(=O)Nc1nc2cc(C(=O)c3cccs3)ccc2[nH]1
- Activity (Tubulin (Homo sapiens) [30]): Active
- Activity [6]: Active
- Activity [8]: Active
- tubulin inhibition call (active/not active) (Tubulin (Sus scrofa)): Active

Compound: C/C(=C\c1csc(C)n1)[C@@H]1C[C@@H]2O[C@]2(C)CCC[C@H](C)[C@H](O)[C@@H](C)C(=O)C(C)(C)[C@@H](O)CC(=O)N1 [IXABEPILONE]
- IC50 [3]: 150 nM
- IC50 [4]: 35 nM
- Ratio IC50 [27]: 24
- Ratio IC50 [28]: 50
- IC50 [5]: 193 nM
- Ratio IC50 [29]: 4.3
- IC50 (CCRF-CEM): 3 nM
- IC50 (KB): 8 nM

Compound: CCOC(=O)c1ccc2[nH]c(-c3ccc(OC)cc3)cc(=O)c2c1
- IC50 (NCI-H1975): 2200 nM
